Bioassay records deposited in PubChem by several laboratories.
This excerpt belongs to a sample that is enriched for hits.
UPR XBP1 act – adaptive UPR (XBP1) activation; hit rate 0.33% among 330,000; activation, % at 20 µM; CHO-XBP1 luciferase reporter, IRE1-XBP1 UPR activation, luminescence; percent of tunicamycin response, DMSO as zero;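 active = versus positive control, 20 µM dose yields 30% or more activation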
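assay system = CHO-XBP1 luciferase reporter cells | amount = 1000 cells/well | buffer or medium = F12 plus 10% FBS | compound dosing = single point, 20 µM final compound, 1% DMSO | incubation = 16-18 h cell attachment at 37 °C, then 6 h compound exposure | detection = Steady-Glo luminescence read | controls = tunicamycin 10 µg/mL and vehicle-only wells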
UPR CHOP act – apoptotic UPR (CHOP) activation. AID 449763. hit rate 0.34% among 330,000. activation, % at 10 µM. CHO-CHOP luciferase reporter, luminescence; percent of tunicamycin response over DMSO baseline;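 active = at 10 µM dose, activation of 40% or more, normalized to positive control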
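Assay system: CHO-CHOP cells, stable luciferase reporter of PERK-eIF2a-CHOP signalling / Buffer or medium: F12 plus 10% serum / Compound dosing: one dose, 10 µM in 0.5% DMSO / Times: 6 h compound treatment, 37 °C / Technique: luciferase luminescence / Read-out: % reporter activation, DMSO baseline versus tunicamycin full activation / Benchmarks: tunicamycin and DMSO controls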
CTSL1 counter – counter-screen for PFM18AAP inhibitors: inhibitors of F. hepatica cathepsin L1 | recombinant F. hepatica cathepsin L1, Z-Leu-Arg-MCA fluorescence | inhibition, % at 5.96 µM | hit rate 0.49% among 300,000 | AID 1906;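 active = inhibition above the mean of all tested compounds plus 3 SD, set per screening campaign, cut at about 17% in these data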
UCH37 DUB inh – blocks the human deubiquitinase UCH37 | inhibition, % (concentration not given with the values) | Q9Y5K5 | AID 588478 | purified proteasome/UCH37, Ub-AMC cleavage fluorescence | hit rate 0.33% among 330,000;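 active = mean inhibition over replicate wells above about 20%, limit read from the data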
Target sequence (Q9Y5K5 whole entry, looked up): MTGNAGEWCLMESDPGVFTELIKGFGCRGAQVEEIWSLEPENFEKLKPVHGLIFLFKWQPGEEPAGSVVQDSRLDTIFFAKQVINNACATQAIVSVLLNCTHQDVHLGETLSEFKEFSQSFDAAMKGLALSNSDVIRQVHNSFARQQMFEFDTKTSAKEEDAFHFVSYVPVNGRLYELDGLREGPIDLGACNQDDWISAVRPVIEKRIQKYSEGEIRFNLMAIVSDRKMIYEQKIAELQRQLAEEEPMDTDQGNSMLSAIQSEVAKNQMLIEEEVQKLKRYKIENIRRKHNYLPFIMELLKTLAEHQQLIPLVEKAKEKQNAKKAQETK
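Material: human UCH37 enzyme supplied as purified proteasome complex. Measure: % inhibition of Ub-AMC cleavage fluorescence. Medium: pH 7.4 Tris-HCl (50 mM) with ovalbumin, ATP-MgCl2, DTT. Times: 30 min preincubation with enzyme, 25 min cleavage at room temperature. Detection: AMC fluorescence intensity at 355/460 nm.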
CHOP inhibitor – CHOP inhibition in unfolded protein response. AID 2732. CHO-K1 CHOP-promoter luciferase, tunicamycin-induced, 15-18 h. inhibition, % at 10 µM. hit rate 3.8% among 220,000;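 active = compounds that reduced the stress-induced luciferase reporter signal by more than about 70% of percent inhibition, limit read from the data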
Numbers stand for hits; 0 = inactive; - = no result given.

SMILES | UPR XBP1 act | UPR CHOP act | CTSL1 counter | UCH37 DUB inh | CHOP inhibitor
O=C(NN=Cc1cccc(O)c1)c1ccc(NC(=O)C2CCCCC2)cc1 | - | - | - | 0 | -
Cc1ccc([N+](=O)[O-])cc1N/C=C1\CCc2ccccc2C1=O | 0 | 0 | 0 | 0 | 85
CCOC(=O)C1Cc2ccccc2C(=O)O1 (stereo not drawn) | 0 | 0 | 0 | 0 | 0
CC(=NNC(=O)CC#N)C1COc2ccccc2O1 (stereo not drawn) | - | - | - | 0 | -
CC(C)(C)C(=O)/C(=C/c1ccncc1)n1cncn1 | 0 | 0 | 0 | 0 | 85
Cn1c(SCc2c(Cl)cccc2Cl)nc(C(F)(F)F)cc1=O | 0 | 0 | 0 | 0 | 82
CC1(C)Cc2nc3oc4c(=O)n(CC(=O)Nc5ccc(Cl)cc5)cnc4c3cc2CO1 | 0 | 0 | 0 | 0 | 95
CCCCCNc1nc(-c2ccccc2)nc(-n2ccnc2)n1 | 0 | 0 | 0 | 0 | 72
C=CCOc1ccc(/C=C2\SC(=S)N(C(C(=O)O)c3ccccc3)C2=O)cc1 (stereo not drawn) | - | - | - | 0 | 90
O=C(NC1CCCC1)C(c1ccc(F)cc1)N(Cc1ccccc1Cl)C(=O)CCl (stereo not drawn) | 0 | 0 | 0 | 0 | 108
CCCNC(=O)C(Cc1cccc(Cl)c1)NC(=O)c1ccc(C#N)cc1 (stereo not drawn) | 0 | 0 | - | 27 | -
Cc1[nH][nH]c(=O)c1C(c1ccc(O)c(Br)c1)c1c(C)[nH][nH]c1=O | 0 | 0 | 0 | 0 | -
CC(C)(C)c1nn(-c2ccccc2)c2[nH]c(=O)c(CNCc3ccc4c(c3)OCO4)cc12 | 0 | 0 | 0 | 0 | 94
Cc1cccc(N=C2NN=C(c3c(C)[nH]c4ccccc34)CS2)c1 | 0 | 0 | 0 | 0 | 72.5
CCCC(=NNC(=O)c1ccccc1C)c1ccccc1 | - | - | - | 0 | -
Cn1c(SCC(=O)NNC(=O)Nc2ccc(Cl)cc2)nnc1-c1ccccc1 | 0 | 0 | 0 | 0 | 0
CCOc1ccc(OCc2cccc(C(=O)N3CCCC3)c2)cc1 | 0 | 0 | 0 | 0 | 0
C=C(C)CNC(=S)NN=C(C)c1ccc(-n2ccnc2)cc1 | - | - | - | 0 | -
O=C(CSc1ccc(-c2ccncc2)nn1)c1ccc(Cl)cc1 | 0 | 0 | 0 | 0 | 0
Cc1ccc(C(=O)NCC2(c3ccccc3)CCCC2)cc1 | 0 | 0 | 0 | 0 | 0
O=C(NC1CCCC1)C(c1ccncc1)N(CCCN1CCOCC1)C(=O)c1ccc(-c2ccccc2)[nH]1 (stereo not drawn) | 0 | 0 | 0 | 0 | 0
O=C(NC1CCCCC1)C(c1ccc(F)cc1)N(CCN1CCOCC1)C(=O)c1ccc(-c2ccccc2)[nH]1 (stereo not drawn) | 0 | 0 | 0 | 0 | 73
CC1CCc2nc(NC(=O)C3COc4ccccc4O3)sc2C1 (stereo not drawn) | 0 | 0 | 0 | 0 | 78.5
NC(=S)N/N=C/c1cn(-c2ccccc2)nc1-c1cccnc1 | 0 | 0 | 25.4 | - | 0
O=C(C[n+]1cccc(C=NO)c1)N1CCCc2ccccc21 | - | - | - | 0 | -
SMILES | UPR XBP1 act | UPR CHOP act | CTSL1 counter | UCH37 DUB inh | CHOP inhibitor
Cc1c(NC(=O)c2cc(C3CC3)on2)c(=O)n(-c2ccccc2)n1C | 0 | 0 | 42.0 | 0 | 0
O=C(Nc1cccc(Cl)c1N1CCCC1)c1ccc(Br)o1 | 0 | 0 | 0 | 0 | 73
COc1ccc(NC(=O)Cn2nnc(-c3ccccc3NC(=O)c3ccco3)n2)cc1 | 0 | 0 | 0 | 0 | 82
Cn1c(=O)c(C(=O)Nc2ccccc2S(N)(=O)=O)c(O)c2ccccc21 | 0 | 0 | 0 | 0 | 0
Cc1nn(-c2ccccc2)c(N2CCCCC2)c1C=NO | - | - | - | 0 | -
CCCSC1=N/C(=C\c2ccc3c(c2)OCO3)C(=O)S1 | 0 | 0 | 0 | 0 | 0
COc1ccc(C=NN(Cc2ccccc2)c2ccccc2)cc1O | - | - | - | 0 | -
Cc1ccc(-c2cc(C(=O)Nc3ccc(S(=O)(=O)N4CC(C)OC(C)C4)cc3)[nH]n2)c(O)c1 (stereo not drawn) | 0 | 0 | 0 | 0 | 0
COc1ccc(-c2csc(NC3OC(=O)c4c3ccc(OC)c4OC)n2)cc1OC (stereo not drawn) | 0 | 0 | 0 | 0 | 0
CCCCC(CCCC)=NN=Cc1c(O)n(CC)c2cc(C3=NNC(=O)CC3)ccc12 | - | - | - | 0 | -
O=C(NCC1CCCO1)C(c1ccncc1)N(Cc1cccs1)C(=O)CN1C(=O)c2ccccc2S1(=O)=O (stereo not drawn) | 0 | 0 | 0 | 0 | 0
O=[N+]([O-])c1ccccc1NCc1c(O)ccc2ccccc12 | 0 | 0 | 0 | - | 89
CCn1cc(C(=O)O)c(=O)c2cc(F)c(N/N=C/c3ccccc3)cc21 | 0 | 0 | 0 | - | 103.1
